Compound activity deposited in PubChem by several laboratories.
SENP1 FRET inh – blocks the human SENP1 SUMO protease catalytic domain; inhibition, % at 10 µM; Q9P0U3; hit rate 0.21% among 360,000; AID 624204; recombinant SENP1 catalytic domain, CyPet-SUMO1-YPet FRET cleavage;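 active = inhibition at least 30% at 10 µM, raw YFP signal under a set limit, fluorescence ratio 0.5 to 1.5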;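 note: 0% = enzyme with DMSO and 100% = no enzyme wells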
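Test system: human SENP1 catalytic domain; medium: Tris pH 8 buffer plus EDTA, NaCl, BME, BSA, NP40, catalase; incubation: 50 min reaction at room temperature; technique: FRET, CFP and YFP emission; controls: no-enzyme low control and enzyme-plus-DMSO high control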
NR3A LBD binder – modulators (binders) of human NR3A ligand-binding domain; Tm shift relative to glycine control, % at 25 µM; hit rate 2.5% among 340,000; NR3A LBD differential scanning fluorimetry, Tm shift; 0% = protein alone, 100% = glycine-bound protein;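 active = melting temperature shift of at least 10% of the positive control shift, at one fixed dose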
FAS TE block – blocks the thioesterase domain of human fatty acid synthase; inhibition, % at 15 µM; AID 602261; hit rate 0.67% among 360,000; recombinant FAS-TE, OMFH fluorogenic substrate, fluorescence endpoint;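 active = compounds whose normalised, plate-corrected inhibition of enzyme fluorescence in the single-dose primary screen is 50% or more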;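 note: 0% = DMSO with enzyme and 100% = substrate without enzyme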
Arr AP2 block – human beta-arrestin and AP2 interaction inhibition; FITC-arrestin peptide / GST-AP2 beads, flow cytometry; AP2 beta2 appendage carries R879A mutation; hit rate 0.31% among 340,000; inhibition, % at 10 µM;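 active = inhibition above a set limit, near 3 SD of compounds lacking own fluorescence, cut at about 54% in these data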;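 note: plate controls were DMSO wells for no effect and 5 µM unlabelled arrestin peptide for full effect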
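Test system: GST-tagged AP2 beta2-adaptin appendage (R879A) on 4 µm glutathione beads; also added: fluorescein-tagged arrestin peptide at 50 nM final; timing: 12 min plus 1 h, RT; signal: flow cytometry, FL1 (488/535 nm); read-out: percent drop in bead-associated FITC signal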
Cardio protect – myocardial damage modulation in H9c2 cells. H9c2 cardiomyocytes, H2O2 injury protection, ATPLite, 2 h. protection from H2O2 cell death, % at 20 µM. hit rate 0.63% among 360,000. AID 588492;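 active = compounds giving at least 50% protection of heart cells from peroxide-induced death in the single-dose screen, raw or plate-pattern-corrected value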;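 note: 0% = DMSO wells with peroxide and 100% = DMSO wells without peroxide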
iPSC survival up – enhancers of human iPSC single-cell survival; hiPSC single-cell survival, ATPlite luminescence; 100% = ROCK inhibitor wells, 0% = DMSO; survival enhancement, % at 20 µM; hit rate 0.044% among 360,000; in the data active = survival enhancement above about 18%;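 note: cells exposed to compounds for 16 hours before the ATP read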
An asterisk follows results filed as active. Sampled rows, rich in hits. Any-hit rate of the full collection: about 4%.

`O=C(O)c1cc(-c2c[nH]c3ccccc23)nc2ccc3ccccc3c12` gave SENP1 FRET inh -16, NR3A LBD binder 11*, FAS TE block -2, Arr AP2 block 14, Cardio protect -7 and iPSC survival up -2.
Screening CCOC(=O)c1c(-c2cc(OC)c(OC)c(OC)c2)csc1N returned SENP1 FRET inh -1, FAS TE block -3, Cardio protect -1 and iPSC survival up 21*.
`O=C(CN1CCCC1)NC12CC3CC(CC(C3)C1)C2` gave SENP1 FRET inh 1, NR3A LBD binder 10*, FAS TE block -10, Arr AP2 block -4, Cardio protect 5 and iPSC survival up 2.
Screening CCCCNC(=O)c1ccc2nc(CC)c(N(C)Cc3cccs3)n2c1 returned SENP1 FRET inh -5, FAS TE block 2, Cardio protect 4 and iPSC survival up 7.
Screening CCOC(=O)C1(C)CCN1C(=O)c1ccc(Cl)nc1 (configuration not stated) returned SENP1 FRET inh 1, FAS TE block -5, Cardio protect -3 and iPSC survival up 2.
Screening O=C(OCc1nc2ccccc2s1)c1ccccc1O returned SENP1 FRET inh 0, NR3A LBD binder 1, FAS TE block 11, Arr AP2 block 1, Cardio protect -8 and iPSC survival up 0.
Screening O=C(CSc1nnc(Cc2cccs2)n1CCc1ccccc1)N1CCCc2ccccc21 returned SENP1 FRET inh -1, NR3A LBD binder 0, FAS TE block 10, Arr AP2 block -12, Cardio protect 67* and iPSC survival up 0.
`CCOc1cccc(/C=N/NC(=S)Nc2cc(S(=O)(=O)N3CCOCC3)ccc2N2CCOCC2)c1O` gave SENP1 FRET inh -26, NR3A LBD binder -5, FAS TE block 33, Arr AP2 block 6, Cardio protect 54* and iPSC survival up -2.
For O=C(NNC(=S)NC(=O)c1cccc([N+](=O)[O-])c1)c1ccc(Br)cc1 the results were SENP1 FRET inh 3, NR3A LBD binder -4, FAS TE block 10, Arr AP2 block -6, Cardio protect 56* and iPSC survival up 0.
COc1cccc(NC(=O)c2cccc(NC(=O)c3ccco3)c2)c1 was read as SENP1 FRET inh 2, FAS TE block -2, Cardio protect 0 and iPSC survival up 6.
Screening COc1ccc(-c2coc3c(C(=O)NCc4ccc(OC)c(OC)c4)cccc23)c(C)c1 returned SENP1 FRET inh 3, FAS TE block 25, Cardio protect -10 and iPSC survival up -3.
Screening Oc1ccc2oc3c(c2c1C=NCc1ccncc1)CCCC3 returned SENP1 FRET inh 8, NR3A LBD binder -17, FAS TE block 0, Arr AP2 block 44, Cardio protect 67* and iPSC survival up 2.
`Cc1ccc(C(=O)C2C(=O)c3ccccc3C2=O)cc1` gave SENP1 FRET inh 5, NR3A LBD binder -1, FAS TE block -8, Arr AP2 block -3, Cardio protect 4 and iPSC survival up 8.
`COc1ccc(-c2noc(CN(C)C(=O)c3ccc4c(c3)OCO4)n2)cc1OC` gave SENP1 FRET inh 1, NR3A LBD binder 0, FAS TE block 0, Arr AP2 block -9, Cardio protect -3 and iPSC survival up 0.
For COc1ccccc1CN(C(=O)CNC(=O)c1ccco1)C(C(=O)NCC1CCCO1)c1ccccc1 (configuration not stated) the results were SENP1 FRET inh -6, NR3A LBD binder 0, FAS TE block -5, Arr AP2 block 17, Cardio protect 68* and iPSC survival up 0.
Cc1ccc(C(=O)NC(=S)Nc2ccc(NC(=O)c3cccc(Cl)c3)cc2)cc1 was read as SENP1 FRET inh 1, NR3A LBD binder 35*, FAS TE block 0, Arr AP2 block -12, Cardio protect -5 and iPSC survival up 0.
Screening CC(C)(C)NC(=O)C(c1ccc(O)cc1)N(Cc1ccc2c(c1)OCO2)C(=O)CCl (configuration not stated) returned SENP1 FRET inh 0, FAS TE block -5, Cardio protect 6 and iPSC survival up 1.
Screening COc1ccc(-c2cn3ccccc3n2)cc1 returned SENP1 FRET inh 3, NR3A LBD binder 26*, FAS TE block -5, Arr AP2 block -18, Cardio protect -32 and iPSC survival up -1.
